Test results reported in ChEMBL document CHEMBL5380845, “Going beyond Binary: Rapid Identification of Protein-Protein Interaction Modulators Using a Multifragment Kinetic Target-Guided Synthesis Approach” (J Med Chem, 2023).

Experiment: Inhibition of GST-tagged mouse Mcl-1 (152 to 309 residues)/FITC-labelled Bim (unknown origin) protein protein interaction at 100 uM by fluorescence polarization method relative to control
Method in brief: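 Single-point fluorescence polarization competition at 100 μM. GST-tagged mouse Mcl-1(152–309) (20 nM stock in PBS, 0.005% Tween 20) was mixed with the compound in PBS containing 25% DMSO and 0.005% Tween 20. FITC-Bim-BH3 (10 nM stock in PBS, 5% DMSO) was then added and shaken 3 min at room temperature. Polarization (mP) was read at ex 480/em 535 nm, and percent inhibition is relative to control.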

inhibition, 25%:
[N-]=[N+]=NS(=O)(=O)c1ccc(CN2Cc3c(Cl)cccc3C(Sc3ccccc3)C2)cc1 (configuration not stated)

inhibition, 14%:
[N-]=[N+]=NS(=O)(=O)c1ccc2ccc(S(=O)(=O)NCCSc3ccccc3)cc2c1

inhibition, < 5%:
O=C(S)c1cccc([N+](=O)[O-])c1
O=C(S)c1ccno1
COc1cc2c(cc1OC)C(O)N(CC(=O)O)CC2 (configuration not stated)
CC1(C)CCN(c2ccc(C(=O)S)cc2)CC1
OC(=S)c1ccccc1
Cc1nc(-c2ccccc2)sc1C(=O)S
COc1cc(OC)cc(C(=O)S)c1
O=C(S)c1cccc2ccccc12
O=C(S)c1ccco1
O=C(S)c1ccc(OC(F)(F)F)cc1
